Most compounds without a hit are left out; they make up all but 1.8% or so of the library.
MC4R antag cAMP = antagonists of human melanocortin 4 receptor (MC4R); P32245; MC4R-expressing cells, MTII-stimulated cAMP, LANCE TR-FRET; inhibition, % at 6.5 µM; 0.48% of 360,000 active;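 active = inhibition above its plate's cutoff, the mean of tested wells on that plate plus 3 SD, cut at about 29% in these data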
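Assay system: U2OS cells stably expressing human melanocortin 4 receptor (MC4R) / Dosing: 6.5 µM / Timing: compound 30 min, challenge 1 h, detection 1 h / Measured by: Eu-cAMP/anti-cAMP TR-FRET, emission 671 nm / Replicates: singlicate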
AI-2 QS mod = Vibrio harveyi AI-2 quorum sensing modulation | AID 2094 | activity change, % at 7.5 µM | 0.4% of 300,000 active | Vibrio harveyi JMH597 AI-2 luminescence/OD600 ratio, 9 h; active compounds read low; strain lacks LuxN and CqsS sensors; 0 = neutral-control median; in the data active = activity change below about -75%, passing the limit was not always enough;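 note: luminescence divided by OD600 gain over 9 h not by final OD600 alone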
MC4R ag barr = human MC4R agonism via beta-arrestin | activation, % at 8.9 µM | U2OS MC4R beta-arrestin complementation, luminescence; percent of melanotan II response, DMSO zero | AID 540308 | 0.98% of 360,000 active;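 active = activation above a per-plate cutoff, the mean activation of sample wells on that plate plus 3 SD, cut at about 8% in these data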
NTR1 agonist = agonists of human neurotensin receptor NTR1. activation, % at 20 µM. NTR1-U2OS beta-arrestin-GFP spot imaging, agonist mode. 0.17% of 330,000 active;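 active = activation at or above 40% of the spot to cytoplasm intensity ratio, with at least 20 cells analyzed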
Target sequence (P30989 whole entry, looked up): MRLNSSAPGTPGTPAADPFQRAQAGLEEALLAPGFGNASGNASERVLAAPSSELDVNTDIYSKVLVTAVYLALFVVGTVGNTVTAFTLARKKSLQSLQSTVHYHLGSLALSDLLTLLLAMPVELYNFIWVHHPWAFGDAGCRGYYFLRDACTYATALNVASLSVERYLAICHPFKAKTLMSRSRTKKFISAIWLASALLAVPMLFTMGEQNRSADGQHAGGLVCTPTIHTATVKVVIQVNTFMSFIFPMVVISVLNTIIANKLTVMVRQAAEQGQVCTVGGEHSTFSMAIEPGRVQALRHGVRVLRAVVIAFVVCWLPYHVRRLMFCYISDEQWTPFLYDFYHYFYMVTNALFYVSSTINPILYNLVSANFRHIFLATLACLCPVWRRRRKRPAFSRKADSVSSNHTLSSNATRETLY
cAMP nonselect = nonselective cAMP signaling inhibitor, MC4R antagonist counter-screen | 26% of 1,600 active | shares compounds with MC4R antag cAMP | parental U2OS, forskolin cAMP, LANCE TR-FRET | inhibition, % at 6.5 µM;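 active = mean inhibition over triplicates above the low-control well mean plus 3 SD, set per campaign, cut at about 13% in these data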;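 note: signal is single emission at 671 nm which falls as cellular cAMP rises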
MC4R antag conf = human MC4R cAMP antagonism confirmation; shares compounds with MC4R antag cAMP; MC4R-expressing cells, MTII-stimulated cAMP, TR-FRET; inhibition, % at 6.5 µM; 27% of 1,600 active; in the data active = inhibition above about 29%
Large screens that a line does not name were inactive (follow-up assays come after a bar, where shown).

COc1ccccc1OCc1ccc(C(=O)N/N=C/c2ccco2)cc1	none
Cc1cc(Cl)ccc1OC(C)C(=O)NCCc1ccc2c(c1)OCCO2 (stereo not given)	none
COc1ccc(C(=O)NCc2nnc(SCC(=O)Nc3cc(Cl)ccc3OC)o2)cc1	none
O=C1NC[C@H](c2ccccc2)OC(=O)[C@H](Cc2ccc(F)cc2)C/C=C\C[C@H]1CC(=O)N(CCO)Cc1ccccc1	MC4R antag cAMP 39 (no result: AI-2 QS mod) | cAMP nonselect inactive | MC4R antag conf inactive
O=C(CCCN1CCC(O)(c2cccc(C(F)(F)F)c2)CC1)c1ccc(F)cc1	none (no result: AI-2 QS mod)
CCOc1c(O)ccc(C2NC(=O)NC(C)=C2C(=O)OC)c1[N+](=O)[O-] (stereo not given)	MC4R antag cAMP 30 | cAMP nonselect inactive | MC4R antag conf inactive
Cc1ccccc1OCc1nnc(SC(C)C(=O)O)n1-c1ccccc1 (stereo not given)	MC4R antag cAMP 42 (no result: AI-2 QS mod, NTR1 agonist) | cAMP nonselect inactive | MC4R antag conf inactive
COc1ccc(NC(=O)c2cc(-c3ccc(F)cc3OC)n[nH]2)c(OC)c1	MC4R antag cAMP 30.0 (no result: AI-2 QS mod, NTR1 agonist) | cAMP nonselect inactive | MC4R antag conf inactive
Cc1cc(C(=O)COC(=O)COc2ccccc2C#N)c(C)n1CC1CCCO1 (stereo not given)	none (no result: AI-2 QS mod)
Cn1c(CNC(=O)CNC(=O)c2ccc(F)cc2)cc(=O)n(C)c1=O	none
O=C1NC[C@H](c2ccccc2)OC(=O)[C@@H](Cc2ccc(F)cc2)C/C=C\C[C@H]1CC(=O)N(CCO)Cc1ccccc1	MC4R antag cAMP 45 (no result: AI-2 QS mod) | cAMP nonselect inactive | MC4R antag conf inactive
CCCCn1c(N)c(N(CCC(C)C)C(=O)C2CCCC2)c(=O)[nH]c1=O	none (no result: AI-2 QS mod)
COc1ccc(C(=O)N/C(=C\c2ccc3c(c2)OCO3)C(=O)NCCc2nc3ccccc3[nH]2)cc1	MC4R antag cAMP 29.0 | cAMP nonselect inactive | MC4R antag conf inactive
Cc1sc(NC(=O)c2cccc(N3C(=O)CCC3=O)c2)nc1-c1ccccc1	none
Cc1cc(N2CCCC2=O)ccc1S(=O)(=O)Nc1c(C)nn(C)c1C	MC4R antag cAMP 33.7 | cAMP nonselect inactive | MC4R antag conf inactive
COc1ccc(-n2cc(-c3ccccc3)[n+]3c2CCCCC3)cc1	none
FC(F)Oc1ccc(-n2cc(-c3ccc(Cl)cc3)[n+]3c2CCCCC3)cc1	MC4R antag cAMP 28.7 | cAMP nonselect inactive | MC4R antag conf inactive
Cc1cccc(C(=O)c2cn[nH]c2-c2ccc(C)cc2O)c1	none
Cc1cc(NC(=O)CSc2c[nH]c3ccccc23)no1	none
Cc1cc(C(=O)OCC(=O)Nc2cccc(S(N)(=O)=O)c2)c(C)o1	none (no result: AI-2 QS mod)
CCN(CC)P(=O)(Nc1cccc(C(F)(F)F)c1)c1ccc(N(C)C)cc1NC(=O)c1ccco1 (stereo not given)	MC4R antag cAMP 34.5 | cAMP nonselect inactive | MC4R antag conf inactive
CCOC(=O)CS(=O)(=O)c1nc(-c2ccc(F)cc2)cc(C(F)(F)F)n1	MC4R antag cAMP 32 | cAMP nonselect inactive | MC4R antag conf inactive
O=C(Oc1ccccc1C(=O)Nc1ccccc1)c1ccc(Br)c([N+](=O)[O-])c1	MC4R antag cAMP 35.8 | cAMP nonselect inactive | MC4R antag conf inactive
CCCc1cc(=O)oc2c3c(c4c(c12)OC(C)(C)C=C4)OC(C)C(C)C3O (stereo not given)	MC4R antag cAMP 30 | cAMP nonselect inactive | MC4R antag conf inactive
CCC1=NN2C(=N)/C(=C\c3cccn3-c3ccc(OC)cc3)C(=O)N=C2S1	none
CC1CCN(S(=O)(=O)c2cn(CC(=O)N3CCN(c4cccc(C(F)(F)F)c4)CC3)cn2)CC1	none
O=C(NCCO)c1nc2ccccc2s1	none
O=C(Nc1ccccn1)c1ccc(Br)s1	MC4R antag cAMP 30.6 | cAMP nonselect inactive | MC4R antag conf inactive
Cc1cc(C)n(C(=O)c2cccc(S(=O)(=O)N3CCOCC3)c2)n1	none
COc1ccc(-c2oc3ccc(N4CCOCC4)cc3c2C#Cc2ccc(N)cc2)cc1	none
COc1ccc(CCCNC(=O)C2(C)Cc3c(-c4ccc(NC(C)=O)cc4)ccnc3O2)cc1 (stereo not given)	MC4R antag cAMP 34 (no result: AI-2 QS mod, NTR1 agonist) | cAMP nonselect inactive | MC4R antag conf inactive
O=[N+]([O-])c1cc(-c2csc(NCCc3nc4cc(Cl)c(Cl)cc4n3CCCO)n2)ccc1Cl	MC4R antag cAMP 33.2 | cAMP nonselect 15.6 | MC4R antag conf inactive
CC(C)(C)OC(=O)NCCCCCNC(=O)c1nc[nH]c1C(=O)NCC(=O)OCc1ccccc1	MC4R antag cAMP 46 (no result: AI-2 QS mod) | cAMP nonselect inactive | MC4R antag conf inactive
COC(=O)c1cc2ccc(OC)cc2c2cc(OC)c(OC)cc12	MC4R antag cAMP 34 (no result: AI-2 QS mod) | cAMP nonselect inactive | MC4R antag conf inactive
O=C(OCC(=O)N1CCCc2ccccc21)c1ccc(F)c(S(=O)(=O)N2CCOCC2)c1	none
COC(=O)CSc1nnc(-c2ccc(S(=O)(=O)NCc3cccs3)cc2)o1	MC4R antag cAMP 43.0 | cAMP nonselect 17.4 | MC4R antag conf 44.0
COc1ccc(/C=N/Nc2nc(Nc3ccccc3)nc(N3CCCC3)n2)cc1[N+](=O)[O-]	MC4R antag cAMP 32 | cAMP nonselect inactive | MC4R antag conf inactive
Cc1cc(NC(=O)/C(C#N)=C/c2ccc(-c3ccc(SC(F)F)cc3)o2)n(-c2ccccc2)n1	MC4R antag cAMP 36 | cAMP nonselect inactive | MC4R antag conf inactive
Cc1cc(C(=O)OCC(=O)N(C)c2ccccc2)c(C)o1	none (no result: AI-2 QS mod)
CCCN(CCC)Cc1c(C(=O)N/N=C/c2ccncc2)nnn1-c1nonc1N	none
O=C(Nc1ccc2nc(-c3ccccc3)[nH]c2c1)c1ccco1	none
CCOC(=O)C1CCCN(C(=O)Cn2sc3nc(C)cc(C)c3c2=O)C1 (stereo not given)	MC4R antag cAMP 42 | cAMP nonselect inactive | MC4R antag conf 30
CC(C)CN(CCNC(=O)CN1C(=O)COc2ccc(S(=O)(=O)N3CCC(C)CC3)cc21)CC(C)C	none
CN(Cc1c(F)cccc1Cl)C(=O)CCc1c[nH]c2ccccc12	MC4R antag cAMP 29.2 | cAMP nonselect inactive | MC4R antag conf inactive
COC(=O)CSc1nnc(-c2ccc(S(=O)(=O)N3CCCC3)cc2)o1	MC4R antag cAMP 34.0 | cAMP nonselect 14.3 | MC4R antag conf inactive
CCOC(=O)C(=Cc1ccc(-n2ccnc2)cc1)C(=O)OCC	MC4R antag cAMP 34 | cAMP nonselect inactive | MC4R antag conf inactive
